Legend:
Format in all cases: functional
[1] = tested on: CCRF-CEM; assay: Growth inhibition of human CCRF-CEM cells incubated for 48 hrs by sulforhodamine B assay
In short: (§1)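 NCI-60 screen. Compounds were dosed at five concentrations spanning 10^-4 to 10^-8 M for 48 h at 37 °C. Cells were TCA-fixed, stained with 0.4% SRB and read at 515 nm against time-zero and vehicle controls. GI50 is the concentration giving a 50% reduction in net protein increase.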

[2] = tested on: HL-60(TB); assay: Growth inhibition of human HL-60(TB) cells incubated for 48 hrs by sulforhodamine B assay; conditions: HL-60, 48 h
In short: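 Performed at NCI's 60-line screen. Cells grown in RPMI with 5% FBS and 2 mM L-glutamine, plated 5,000–40,000 cells/well and incubated 24 h at 37 °C before compound addition. DMSO stocks were diluted in medium with gentamicin, and five concentrations spanning 10^-4 to 10^-8 M were tested. Exposure was 48 h. Cells were fixed with TCA, stained with SRB, and read at 515 nm. GI50 taken from log dose-response curves as 50% reduction in net protein increase versus control.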

[3] = tested on: K562; assay: Growth inhibition of human K562 cells incubated for 48 hrs by sulforhodamine B assay; conditions: K562, 48 h; in short: as §1
[4] = tested on: MOLT-4; assay: Growth inhibition of human MOLT4 cells incubated for 48 hrs by sulforhodamine B assay; conditions: MOLT-4, 48 h; in short: as §1
[5] = tested on: RPMI-8226; assay: Growth inhibition of human RPMI8226 cells incubated for 48 hrs by sulforhodamine B assay; conditions: RPMI-8226, 48 h; in short: as §1
[6] = tested on: A549; assay: Growth inhibition of human A549/ATCC cells incubated for 48 hrs by sulforhodamine B assay; conditions: A549, 48 h; in short: as §1
[7] = tested on: HOP-92; assay: Growth inhibition of human HOP92 cells incubated for 48 hrs by sulforhodamine B assay; conditions: HOP-92, 48 h; in short: as §1
[8] = tested on: NCI-H226; assay: Growth inhibition of human NCI-H226 cells incubated for 48 hrs by sulforhodamine B assay; conditions: NCI-H226, 48 h; in short: as §1
[9] = tested on: NCI-H23; assay: Growth inhibition of human NCI-H23 cells incubated for 48 hrs by sulforhodamine B assay; conditions: NCI-H23, 48 h; in short: as §1
[10] = tested on: NCI-H322M; assay: Growth inhibition of human NCI-H322M cells incubated for 48 hrs by sulforhodamine B assay; in short: as §1
[11] = tested on: NCI-H460; assay: Growth inhibition of human NCI-H460 cells incubated for 48 hrs by sulforhodamine B assay; conditions: NCI-H460, 48 h; in short: as §1
[12] = tested on: NCI-H522; assay: Growth inhibition of human NCI-H522 cells incubated for 48 hrs by sulforhodamine B assay; conditions: NCI-H522, 48 h; in short: as §1
[13] = tested on: HCC 2998; assay: Growth inhibition of human HCC2998 cells incubated for 48 hrs by sulforhodamine B assay; conditions: HCC 2998, 48 h; in short: as §1
[14] = tested on: HCT-116; assay: Growth inhibition of human HCT116 cells incubated for 48 hrs by sulforhodamine B assay; conditions: HCT-116, 48 h; in short: as §1
[15] = tested on: HCT-15; assay: Growth inhibition of human HCT15 cells incubated for 48 hrs by sulforhodamine B assay; conditions: HCT-15, 48 h; in short: as §1
[16] = tested on: HT-29; assay: Growth inhibition of human HT-29 cells incubated for 48 hrs by sulforhodamine B assay; conditions: HT-29, 48 h; in short: as §1
[17] = tested on: KM12; assay: Growth inhibition of human KM12 cells incubated for 48 hrs by sulforhodamine B assay; conditions: KM12, 48 h; in short: as §1
[18] = tested on: SW-620; assay: Growth inhibition of human SW620 cells incubated for 48 hrs by sulforhodamine B assay; conditions: SW-620, 48 h
In short: (§2)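 NCI-60 screen run at NCI. Cells grown in RPMI medium with 5% FBS and 2 mM L-glutamine, plated at 5,000–40,000 cells/well, and preincubated 24 h at 37 °C. Time-zero plates were TCA-fixed. Compounds came from DMSO stocks and were tested at five concentrations from 10^-4 to 10^-8 M for 48 h. Cells were then TCA-fixed, stained with 0.4% SRB, and OD read at 515 nm. GI50 is the concentration giving a 50% reduction in net protein increase versus control.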

[19] = tested on: SF-268; assay: Growth inhibition of human SF268 cells incubated for 48 hrs by sulforhodamine B assay; conditions: SF-268, 48 h; in short: as §1
[20] = tested on: SF-295; assay: Growth inhibition of human SF295 cells incubated for 48 hrs by sulforhodamine B assay; conditions: SF-295, 48 h; in short: as §1
[21] = tested on: SF-539; assay: Growth inhibition of human SF539 cells incubated for 48 hrs by sulforhodamine B assay; conditions: SF-539, 48 h; in short: as §1
[22] = tested on: SNB-19; assay: Growth inhibition of human SNB19 cells incubated for 48 hrs by sulforhodamine B assay; conditions: SNB-19, 48 h; in short: as §2
[23] = tested on: U-251; assay: Growth inhibition of human U251 cells incubated for 48 hrs by sulforhodamine B assay; conditions: U-251, 48 h; in short: as §2
[24] = tested on: LOX IMVI; assay: Growth inhibition of human LOXIMVI cells incubated for 48 hrs by sulforhodamine B assay; in short: as §1
[25] = tested on: Malme-3M; assay: Growth inhibition of human MALME-3M cells incubated for 48 hrs by sulforhodamine B assay; in short: as §1
[26] = tested on: SK-MEL-28; assay: Growth inhibition of human SK-MEL-28 cells incubated for 48 hrs by sulforhodamine B assay; conditions: SK-MEL-28, 48 h; in short: as §1
[27] = tested on: UACC-257; assay: Growth inhibition of human UACC257 cells incubated for 48 hrs by sulforhodamine B assay; conditions: UACC-257, 48 h; in short: as §2
[28] = tested on: OVCAR-5; assay: Growth inhibition of human OVCAR5 cells incubated for 48 hrs by sulforhodamine B assay; conditions: OVCAR-5, 48 h; in short: as §1
[29] = tested on: OVCAR-8; assay: Growth inhibition of human OVCAR8 cells incubated for 48 hrs by sulforhodamine B assay; conditions: OVCAR-8, 48 h; in short: as §1
[30] = tested on: NCI/ADR-RES; assay: Growth inhibition of human NCI/ADR-RES cells incubated for 48 hrs by sulforhodamine B assay; in short: as §1
[31] = tested on: SK-OV-3; assay: Growth inhibition of human SKOV3 cells incubated for 48 hrs by sulforhodamine B assay; conditions: SK-OV-3, 48 h; in short: as §1
[32] = tested on: A498; assay: Growth inhibition of human A498 cells incubated for 48 hrs by sulforhodamine B assay; conditions: A498, 48 h; in short: as §1
[33] = tested on: RXF 393; assay: Growth inhibition of human RXF393 cells incubated for 48 hrs by sulforhodamine B assay; conditions: RXF 393, 48 h; in short: as §1
[34] = tested on: SN12C; assay: Growth inhibition of human SN12C cells incubated for 48 hrs by sulforhodamine B assay; in short: as §1
[35] = tested on: UO-31; assay: Growth inhibition of human UO31 cells incubated for 48 hrs by sulforhodamine B assay; conditions: UO-31, 48 h; in short: as §2
[36] = tested on: MCF7; assay: Growth inhibition of human MCF7 cells incubated for 48 hrs by sulforhodamine B assay; conditions: MCF7, 48 h; in short: as §1
[37] = Cytotoxicity against human M9-ENL1 cells assessed as reduction in cell viability by trypan blue staining-based assay
In short: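 M9-ENL1 AML cells (MLL-ENL-transduced human blood cells) plated at 10^6 cells/mL in alpha-MEM with 5% human plasma, 20% FBS, SCF, IL-3, IL-7 and FLT3. Drug diluted from DMSO stock into PBS, final DMSO ≤0.5%. After 24 h exposure, dead cells assessed by trypan blue and by flow cytometry (Annexin V/PI or Annexin V/7-AAD). Viability normalized to vehicle; EC50 from dose-response curves; triplicate.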

Structure (SMILES) | GI50 [1] | GI50 [2] | GI50 [3] | GI50 [4] | GI50 [5] | GI50 [6] | GI50 [7] | GI50 [8] | GI50 [9] | GI50 [10] | GI50 [11] | GI50 [12] | GI50 [13] | GI50 [14] | GI50 [15] | GI50 [16] | GI50 [17] | GI50 [18] | GI50 [19] | GI50 [20] | further results
C=C1C(=O)O[C@@H]2[C@H]3O[C@]3(C)CC/C=C(/COC(=O)c3c[nH]c4ccccc34)CC[C@@H]12 | 50 nM | 270 nM | 270 nM | 280 nM | 40 nM | 1500 nM | 160 nM | 440 nM | 1630 nM | 1850 nM | 1100 nM | 190 nM | 320 nM | 190 nM | 250 nM | 240 nM | 470 nM | 230 nM | 290 nM | 1940 nM | GI50 [21]: 260 nM; GI50 [22]: 1300 nM; GI50 [23]: 610 nM; GI50 [24]: 40 nM; GI50 [25]: 320 nM; GI50 [26]: 360 nM; GI50 [27]: 360 nM; GI50 [28]: 400 nM; GI50 [29]: 280 nM; GI50 [30]: 390 nM; GI50 [31]: 2240 nM; GI50 [32]: 260 nM; GI50 [33]: 190 nM; GI50 [34]: 230 nM; GI50 [35]: 160 nM; GI50 [36]: 260 nM; EC50 [37]: 1900 nM
C=C1C(=O)O[C@@H]2[C@H]3O[C@]3(C)CC/C=C(/COC(=O)CCCc3c[nH]c4ccccc34)CC[C@@H]12 | 750 nM | 1630 nM | 2600 nM | 1530 nM | 2310 nM | 5470 nM | 1680 nM | 2040 nM | 1720 nM | 13800 nM | 4540 nM | 1570 nM | 1790 nM | 960 nM | 1610 nM | 1710 nM | 1890 nM | 1840 nM | 1690 nM | 5690 nM | GI50 [21]: 1630 nM; GI50 [22]: 2590 nM; GI50 [23]: 1950 nM; GI50 [24]: 1550 nM; GI50 [25]: 1790 nM; GI50 [26]: 1700 nM; GI50 [27]: 2030 nM; GI50 [28]: 1890 nM; GI50 [29]: 3380 nM; GI50 [30]: 2900 nM; GI50 [31]: 17300 nM; GI50 [32]: 11900 nM; GI50 [33]: 1460 nM; GI50 [34]: 1900 nM; GI50 [35]: 1410 nM; GI50 [36]: 1420 nM; EC50 [37]: 2000 nM
C=C1C(=O)O[C@@H]2[C@H]3O[C@]3(C)CC/C=C(/COC(=O)c3cn(C)c4ccccc34)CC[C@@H]12 | 210 nM | 1540 nM | 400 nM | 570 nM | 210 nM | 1820 nM | 360 nM | 1480 nM | 1930 nM | 3010 nM | 1730 nM | 390 nM | 1810 nM | 1020 nM | 530 nM | 520 nM | 1830 nM | 300 nM | 1300 nM | 2410 nM | GI50 [21]: 740 nM; GI50 [22]: 1590 nM; GI50 [23]: 1420 nM; GI50 [24]: 220 nM; GI50 [25]: 1620 nM; GI50 [26]: 1550 nM; GI50 [27]: 1320 nM; GI50 [28]: 1560 nM; GI50 [29]: 800 nM; GI50 [30]: 2150 nM; GI50 [31]: 4330 nM; GI50 [32]: 1590 nM; GI50 [33]: 580 nM; GI50 [34]: 710 nM; GI50 [35]: 770 nM; GI50 [36]: 400 nM; EC50 [37]: 7200 nM
C=C1C(=O)O[C@@H]2[C@H]3O[C@]3(C)CC/C=C(/COC(=O)c3cc4ccccc4[nH]3)CC[C@@H]12 | 280 nM | 540 nM | 320 nM | 1510 nM | 260 nM | 2060 nM | 480 nM | 1470 nM | 1690 nM | 1680 nM | 1730 nM | 750 nM | 2140 nM | 190 nM | 210 nM | 270 nM | 2050 nM | 250 nM | 1590 nM | 1710 nM | GI50 [21]: 1320 nM; GI50 [22]: 1600 nM; GI50 [23]: 1890 nM; GI50 [24]: 180 nM; GI50 [25]: 1560 nM; GI50 [26]: 1290 nM; GI50 [27]: 1610 nM; GI50 [28]: 1140 nM; GI50 [29]: 1990 nM; GI50 [30]: 2200 nM; GI50 [31]: 1650 nM; GI50 [32]: 1740 nM; GI50 [33]: 1070 nM; GI50 [34]: 1740 nM; GI50 [35]: 880 nM; GI50 [36]: 300 nM; EC50 [37]: 1100 nM

— ChEMBL document CHEMBL4138104, “Indole carboxylic acid esters of melampomagnolide B are potent anticancer agents against both hematological and solid tumor cells” (Eur J Med Chem, 2017)
